Measurements as given in article PMC6690775 (FEBS letters, 2019).
Like-named read-outs stand apart in the source and are kept apart here.

Experiments:
Hsc70-NBD [1] = target: T1, Hsc70-NBD (Homo sapiens, UniProt P11142); assay: Competitive inhibition of ATPase activity; type: biochemical
Method in brief: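 PNP/MESG coupling (0.2 U, 0.2 μM, 10 min, 25 °C); ATP at 50 μM final started reaction; A360 read each minute for 60 min, 25 °C; triplicates minus no-enzyme control. IC50 from one-site logIC50 fit of fractional activity; Kiapp from Morrison fit constrained by prior KM.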

Hsc70-NBD [2] = target: T1, Hsc70-NBD; assay: ITC binding of modified ADP analogues to Hsc70-NBD; settings: for ΔΗ: binding enthalpy change; for ΔS: binding entropy change
mortalin-NBD [3] = target: T2, mortalin-NBD (Homo sapiens, UniProt P38646); assay: Competitive inhibition of ATPase activity; type: biochemical; settings: for inhibition of ATP hydrolysis of mortalin-NBD (in words): compared with ADP
Method in brief: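 Human mortalin-NBD (residues 52–431) was expressed in E. coli Rosetta2(DE3) with a TEV-cleaved His6 tag, then purified by Ni, size-exclusion and Blue columns. Enzyme in binding buffer (HEPES pH 7.8, MgCl2, KCl) was mixed with PNP/MESG and inhibitor at 0–3 mM. ATP was added to 50 μM final, and A360 was read every minute for 60 min at 25 °C, in triplicate, minus no-enzyme control. IC50 came from a one-site logIC50 fit. Kiapp came from a Morrison fit constrained by Et 1 μM, ATP 50 μM and a previously determined KM.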

Hsp70-NBD [4] = target: T3, Hsp70-NBD (Homo sapiens, UniProt P0DMV8); assay: ITC binding of modified ADP analogues to Hsp70-NBD; settings: for ΔΗ: binding enthalpy change; for ΔS: binding entropy change
Hsp70-NBD [5] = target: T3, Hsp70-NBD; assay: Competitive inhibition of ATPase activity; type: biochemical
Method in brief: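 Human Hsp70-NBD (residues 1–381) was expressed in E. coli Rosetta2(DE3) with a TEV-cleaved His6 tag and purified by Ni, size-exclusion and Blue columns. Phosphate release (EnzChek; PNP 0.2 U, MESG 0.2 μM) was measured with inhibitor at 0–3 mM and ATP 50 μM final. A360 was read each minute for 60 min at 25 °C in triplicate, minus no-enzyme control. IC50 came from a one-site logIC50 fit of fractional activity; Kiapp came from a Morrison fit of V0.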

mortalin-NBD [6] = target: T2, mortalin-NBD; assay: ITC binding of modified ADP analogues to mortalin-NBD; settings: for ΔΗ: binding enthalpy change; for ΔS: binding entropy change
mortalin-NBD [7] = target: T2, mortalin-NBD; settings: previously reported; cited from earlier work
[8] = read-out: KIapp, mortalin-NBD 1 μM, ATP 50 μM, 25 °C, Morrison fit
[9] = mortalin-NBD, ITC Kd relative to ADP

T1 sequence (P11142 1-385): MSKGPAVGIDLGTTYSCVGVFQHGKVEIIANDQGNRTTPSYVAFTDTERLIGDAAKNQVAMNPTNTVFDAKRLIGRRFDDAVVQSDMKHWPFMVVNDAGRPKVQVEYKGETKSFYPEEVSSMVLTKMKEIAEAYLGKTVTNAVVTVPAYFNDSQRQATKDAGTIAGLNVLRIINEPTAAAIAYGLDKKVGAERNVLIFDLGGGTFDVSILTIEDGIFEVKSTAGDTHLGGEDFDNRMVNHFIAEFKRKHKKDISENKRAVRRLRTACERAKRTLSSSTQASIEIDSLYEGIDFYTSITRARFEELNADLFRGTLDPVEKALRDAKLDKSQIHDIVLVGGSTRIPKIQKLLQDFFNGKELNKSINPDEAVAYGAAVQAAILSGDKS
T2 sequence (P38646 52-431): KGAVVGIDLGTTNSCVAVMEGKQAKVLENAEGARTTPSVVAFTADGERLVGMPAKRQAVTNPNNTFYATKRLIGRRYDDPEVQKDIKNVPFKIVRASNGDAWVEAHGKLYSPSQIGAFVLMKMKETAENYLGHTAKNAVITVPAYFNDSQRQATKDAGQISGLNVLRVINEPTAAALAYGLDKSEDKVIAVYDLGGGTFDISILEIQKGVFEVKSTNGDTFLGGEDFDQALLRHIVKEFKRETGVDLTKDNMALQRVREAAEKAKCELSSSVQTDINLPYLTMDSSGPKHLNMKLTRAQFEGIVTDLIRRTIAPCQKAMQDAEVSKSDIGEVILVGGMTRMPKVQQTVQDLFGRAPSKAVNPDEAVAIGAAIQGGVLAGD
T3 sequence (P0DMV8 1-381): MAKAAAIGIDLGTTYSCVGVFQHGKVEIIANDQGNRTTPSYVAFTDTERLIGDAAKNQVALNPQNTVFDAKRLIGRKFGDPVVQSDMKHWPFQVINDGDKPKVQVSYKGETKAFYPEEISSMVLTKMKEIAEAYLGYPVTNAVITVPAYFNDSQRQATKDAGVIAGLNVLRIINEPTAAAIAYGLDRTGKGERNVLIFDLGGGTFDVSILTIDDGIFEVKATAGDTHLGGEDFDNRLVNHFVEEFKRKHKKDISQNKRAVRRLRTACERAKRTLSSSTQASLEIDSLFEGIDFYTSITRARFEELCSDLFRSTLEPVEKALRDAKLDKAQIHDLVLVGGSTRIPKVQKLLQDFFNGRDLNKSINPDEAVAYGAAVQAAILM

Row | SMILES | IC50 (Hsc70-NBD [1]) | Ki (Hsc70-NBD [1]) | Kd (Hsc70-NBD [2]) | ΔΗ (Hsc70-NBD [2]; ITC, 25 °C, Hsc70-NBD) | ΔS (Hsc70-NBD [2]; ITC, 25 °C, Hsc70-NBD) | Kd (Hsp70-NBD [4]) | ΔΗ (Hsp70-NBD [4]; ITC, 25 °C, Hsp70-NBD) | ΔS (Hsp70-NBD [4]; ITC, 25 °C, Hsp70-NBD) | IC50 (Hsp70-NBD [5]) | Ki (Hsp70-NBD [5]) | inhibition of ATP hydrolysis of mortalin-NBD (in words) (mortalin-NBD [3]) | ΔΗ (mortalin-NBD [6]; ITC, 25 °C, mortalin-NBD) | ΔS (mortalin-NBD [6]; ITC, 25 °C, mortalin-NBD) | affinity tighter than ADP (mortalin-NBD [6]; [9]) | IC50 (mortalin-NBD [3]) | Ki (mortalin-NBD [3]) | Kd (mortalin-NBD [6]) | also measured
1 | Nc1nc(Cl)nc2c1ncn2[C@@H]1O[C@H](COP(=O)(O)OP(=O)(O)O)[C@@H](O)[C@H]1O [2-Cl ADP] |  |  |  |  |  |  |  |  |  |  | more effectively compared to ADP | -4.54 ± 0.172 kcal/mol | 45.4 ± 3.04 J/mol·K | ~ 3 fold |  |  |  | inhibition of Hsc70-NBD (in words) (Hsc70-NBD [1]): no reliably demonstrable inhibition; binding to Hsc70-NBD (in words) (Hsc70-NBD [2]; ITC): did not yield data that could be fitted; Ki (mortalin-NBD [3]; [8]): 45.1 ± 2.42 µM; binding to Hsp70-NBD (in words) (Hsp70-NBD [4]; ITC): did not yield data that could be fitted; inhibition of Hsp70-NBD (in words) (Hsp70-NBD [5]): no reliably demonstrable inhibition; Kd (mortalin-NBD [6]; ITC, 25 °C, mortalin-NBD): 1.77 µM
2 | CSc1nc(N)c2ncn([C@@H]3O[C@H](COP(=O)(O)OP(=O)(O)O)[C@@H](O)[C@H]3O)c2n1 [2-MeS ADP, 2-methylthio-adenosine-5’-diphosphate] |  |  |  |  |  |  |  |  |  |  |  | -2.96 ± 0.865 kcal/mol | 54.5 ± 16.5 J/mol·K |  | 902 µM | 523 ± 98.3 µM | 9.81 µM | inhibition of Hsc70-NBD (in words) (Hsc70-NBD [1]): no reliably demonstrable inhibition; binding to Hsc70-NBD (in words) (Hsc70-NBD [2]; ITC): did not yield data that could be fitted; binding to Hsp70-NBD (in words) (Hsp70-NBD [4]; ITC): did not yield data that could be fitted; inhibition of Hsp70-NBD (in words) (Hsp70-NBD [5]): no reliably demonstrable inhibition; decrease in affinity compared to ADP (mortalin-NBD [6]; [9]): ~2 fold
3 | Cc1cccc(CNc2ncnc3c2ncn3[C@@H]2O[C@H](COP(=O)(O)OP(=O)(O)O)[C@@H](O)[C@H]2O)c1 [6-(3-MeBn) ADP, N6-(3-methylbenzyl)adenosine-5’-diphosphate] | 8040 µM | 682 ± 179 µM | 3.35 µM | -10.22 ± 0.906 kcal/mol | −41.10 ± 12.94 J/mol·K | 0.252 µM | -4.787 ± 0.225 kcal/mol | 58.44 ± 3.96 J/mol·K | 1870 µM | 1300 ± 148 µM |  | -3.13 ± 0.0545 kcal/mol | 50.2 ± 1.73 J/mol·K |  | 1430 µM | 675 ± 99.4 µM | 11.4 µM | 
4 | O=P(O)(O)OP(=O)(O)OC[C@H]1O[C@@H](n2cnc3c(NCc4ccccc4)ncnc32)[C@H](O)[C@@H]1O [6-Bn ADP, N6-benzyladenosine-5’-diphosphate] | 1470 µM | 295 ± 67.2 µM | 0.159 µM | -4.077 ± 0.0645 kcal/mol | 72.13 ± 2.77 J/mol·K | 2.16 µM | -3.941 ± 1.02 kcal/mol | 53.04 ± 14.20 J/mol·K | 2330 µM | 1610 ± 137 µM | more effectively compared to ADP | -2.99 ± 0.839 kcal/mol | 61.8 ± 12.1 J/mol·K | ~ 1.5 fold | 119 µM | 86.5 ± 10.3 µM | 3.52 µM | 
5 | O=P(O)(O)OP(=O)(O)OC[C@H]1O[C@@H](n2cnc3c(NCc4ccco4)ncnc32)[C@H](O)[C@@H]1O [6-Fu ADP, N6-furfuryladenosine-5’-diphosphate] | 6780 µM | 723 ± 179 µM | 8.7 µM | -5.457 ± 0.514 kcal/mol | 19.22 ± 5.06 J/mol·K | 4.27 µM | -2.395 ± 0.562 kcal/mol | 68.77 ± 8.28 J/mol·K | 3240 µM | 1860 ± 172 µM |  | -5.04 ± 0.277 kcal/mol | 28.7 ± 6.85 J/mol·K |  | 558 µM | 565 ± 49.6 µM | 5.84 µM | 

Second part, led by results:

Row | IC50 (Hsc70-NBD [1]) | Ki (Hsc70-NBD [1]) | Kd (Hsc70-NBD [2]) | ΔΗ (Hsc70-NBD [2]; ITC, 25 °C, Hsc70-NBD) | ΔS (Hsc70-NBD [2]; ITC, 25 °C, Hsc70-NBD) | Kd (Hsp70-NBD [4]) | ΔΗ (Hsp70-NBD [4]; ITC, 25 °C, Hsp70-NBD) | ΔS (Hsp70-NBD [4]; ITC, 25 °C, Hsp70-NBD) | IC50 (Hsp70-NBD [5]) | Ki (Hsp70-NBD [5]) | SMILES | inhibition of ATP hydrolysis of mortalin-NBD (in words) (mortalin-NBD [3]) | ΔΗ (mortalin-NBD [6]; ITC, 25 °C, mortalin-NBD) | ΔS (mortalin-NBD [6]; ITC, 25 °C, mortalin-NBD) | affinity tighter than ADP (mortalin-NBD [6]; [9]) | IC50 (mortalin-NBD [3]) | Ki (mortalin-NBD [3]) | Kd (mortalin-NBD [6]) | also measured
6 | 2100 µM | 445 ± 101 µM | 0.237 µM | -4.316 ± 0.022 kcal/mol | 65.31 ± 1.22 J/mol·K | 0.143 µM | -10.8 ± 0.208 kcal/mol | −22.97 ± 3.25 J/mol·K | 3120 µM | 1160 ± 189 µM | O=P(O)(O)OP(=O)(O)OC[C@H]1O[C@@H](n2cnc3c(NCCc4ccccc4)ncnc32)[C@H](O)[C@@H]1O [6-PheEt ADP, N6-(2-phenylethyl)adenosine-5’-diphosphate] | more effectively compared to ADP | -8.1 ± 0.495 kcal/mol | −10.4 ± 5.17 J/mol·K | ~ 1.25 fold | 173 µM | 97.3 ± 9.96 µM | 4.19 µM | 
7 | 2230 µM | 622 ± 183 µM | 0.357 µM | -6.006 ± 0.562 kcal/mol | 37.74 ± 7.36 J/mol·K | 0.199 µM | -4.967 ± 0.146 kcal/mol | 57.67 ± 0.64 J/mol·K | 2490 µM | 1240 ± 164 µM | O=P(O)(O)OP(=O)(O)OC[C@H]1O[C@@H](n2cnc3c(NC4CCCCC4)ncnc32)[C@H](O)[C@@H]1O [6-cHe ADP, N6-cyclohexyladenosine-5’-diphosphate] | weakest inhibition | -5.28 ± 0.0693 kcal/mol | 18.84 ± 0.87 J/mol·K |  | 1600 µM | 733 ± 82.1 µM | 14.1 µM | 
8 |  |  |  | -7.359 ± 0.022 kcal/mol | 34.19 ± 1.55 J/mol·K |  | -5.731 ± 0.203 kcal/mol | 60.54 ± 3.65 J/mol·K |  |  | Nc1ncnc2c1ncn2[C@@H]1O[C@H](COP(=O)(O)OP(=O)(O)O)[C@@H](O)[C@H]1O [ADP, reference compound] |  | -6.52 ± 0.308 kcal/mol | 9.36 ± 4.48 J/mol·K |  |  |  |  | log IC50 (Hsc70-NBD [1]; Hsc70-NBD, ATP 50 μM, one-site logIC50 fit): 2.734 ± 0.117; Ki (Hsc70-NBD [1]; read-out: KIapp, Hsc70-NBD, ATP 50 μM, Morrison fit, ~ denotes ambiguous data): 239 ± 32.2 µM; Kd (Hsc70-NBD [2]; ITC, 25 °C, Hsc70-NBD): 0.0665 µM; Kd (mortalin-NBD [7]): 5.3 ± 0.106 µM; Ki (mortalin-NBD [3]; [8]): 353 ± 36.2 µM; Kd (Hsp70-NBD [4]; ITC, 25 °C, Hsp70-NBD): 0.0435 µM; log IC50 (Hsp70-NBD [5]; Hsp70-NBD, ATP 50 μM, one-site logIC50 fit): 2.697 ± 0.091; Ki (Hsp70-NBD [5]; read-out: KIapp, Hsp70-NBD, ATP 50 μM, Morrison fit, ~ denotes ambiguous data): 440 ± 47.8 µM
